Here are results for 14 molecules from ChEMBL document CHEMBL1153293, “Discovery and optimization of piperidyl benzamide derivatives as a novel class of 11beta-HSD1 inhibitors” (Bioorg Med Chem Lett, 2009).

Data set [1] has as its system HeLa. Nature of the data set: Cytotoxicity against human HeLa cells. Type of data set: functional, cell-based.
A short description of data set [2]: Metabolic stability in rat liver microsome assessed as compound remaining after 30 mins. The class given is ADME. The settings on record: liver microsomes, read-out: Stability.
Data set [3] can be described thus: Metabolic stability in human liver microsome assessed as compound remaining after 30 mins. The settings on record: liver microsomes, read-out: Stability. Type of data set: ADME. A general note: Microsomes from liver hold many membrane-bound enzymes, among them those of drug oxidation.
In data set [4] the target is T1, Nuclear receptor subfamily 1 group I member 2 (Homo sapiens, UniProt O75469).
T1 sequence (O75469 whole entry): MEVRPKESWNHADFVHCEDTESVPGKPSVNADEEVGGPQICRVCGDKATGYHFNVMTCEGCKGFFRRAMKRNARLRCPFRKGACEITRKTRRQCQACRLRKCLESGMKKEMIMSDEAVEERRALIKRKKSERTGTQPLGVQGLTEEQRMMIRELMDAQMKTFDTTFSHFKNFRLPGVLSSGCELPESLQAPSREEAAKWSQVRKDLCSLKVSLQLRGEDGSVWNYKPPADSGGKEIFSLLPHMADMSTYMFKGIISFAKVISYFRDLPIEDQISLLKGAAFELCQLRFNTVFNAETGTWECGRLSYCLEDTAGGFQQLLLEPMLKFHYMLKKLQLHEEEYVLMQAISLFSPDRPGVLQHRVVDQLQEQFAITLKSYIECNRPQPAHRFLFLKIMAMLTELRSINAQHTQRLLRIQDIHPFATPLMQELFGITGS
Nature of the data set: Activity at human PXR receptor transfected in human HepG2 cells assessed as receptor activation at 2 uM by luciferase based reporter gene assay relative to rifampin. Type of data set: cell-based. The settings on record: hepg2, 2 µM. The gist of the method:
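HepG2 cells transfected with human PXR cDNA and a luciferase reporter construct driven by the CYP3A4 gene. Cells were exposed to test article, and luciferase activity was read by chemiluminescence. Rifampin at 10 µM served as the positive control.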
In general terms: In a reporter assay the amount or activity of a reporter protein is the signal.

The nature of data set [5]: Metabolic stability in rat hepatocyte assessed as compound remaining after 90 mins. Type of data set: ADME, cell-based. The settings on record: hepatocytes, read-out: Stability.
The nature of data set [6]: Metabolic stability in human hepatocyte assessed as compound remaining after 90 mins. The class given is ADME, cell-based. Conditions: hepatocytes, read-out: Stability.
A short description of data set [7]: Fraction unbound in human plasma. Type of data set: ADME, cell-free. The gist of the method: (§1)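 Unbound fraction (fu) in plasma was measured with a 4 h ultracentrifugation protocol, with samples analyzed by mass spectrometry.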
The nature of data set [8]: Fraction unbound in rat plasma. The class given is ADME, cell-free. In outline: as §1
Data set [9] is described as follows: Oral bioavailability in rat at 2.0 mg/kg. Type of data set: ADME, organism-based. The settings on record: in vivo. The gist of the method:
(§2)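 Rats received each compound both iv (0.39, 0.50 or 0.51 mg/kg, depending on compound) and orally at 2.0 mg/kg. Plasma clearance was taken from the iv arm and oral bioavailability (%F) from the po dose.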

Data set [10] in a line: Clearance in rat at 0.50 mg/kg, iv. The class given is ADME, organism-based. Also noted: dose 0.5 mg/kg, route intravenous. Conditions: in vivo, 0.5 mg/kg. In outline:
as §2

Data set [11] is described as follows: Clearance in rat at 0.39 mg/kg, iv. The class given is ADME, organism-based. The settings on record: in vivo. Also noted: dose 0.39 mg/kg, route intravenous. In outline: as §2
Data set [12] is described as follows: Clearance in rat at 0.51 mg/kg, iv. The class given is ADME, organism-based. Also noted: dose 0.51 mg/kg, route intravenous. Conditions: in vivo. In outline:
as §2

Data set [13] addresses T2, 11-beta-hydroxysteroid dehydrogenase 1 (Homo sapiens, UniProt P28845). Nature of the data set: Inhibition of human recombinant 11beta-HSD1 expressed in baculovirus system by scintillation proximity assay. (In general: SPA uses beads or plates that emit light when radiolabelled molecules are held near them.)
Data set [14] addresses T2, 11-beta-hydroxysteroid dehydrogenase 1. Nature of the data set: Inhibition of human recombinant 11beta-HSD1 expressed HEK293 cells by scintillation proximity assay in presence of human serum albumin. Type of data set: cell-based.
The target is the same in data set [15]. Nature of the data set: Inhibition of human recombinant 11beta-HSD1 expressed HEK293 cells by scintillation proximity assay. Type of data set: cell-based.

The structures appear in SMILES notation. A value given as a limit tells only on which side of the number the result lay.

T2 sequence (P28845 whole entry): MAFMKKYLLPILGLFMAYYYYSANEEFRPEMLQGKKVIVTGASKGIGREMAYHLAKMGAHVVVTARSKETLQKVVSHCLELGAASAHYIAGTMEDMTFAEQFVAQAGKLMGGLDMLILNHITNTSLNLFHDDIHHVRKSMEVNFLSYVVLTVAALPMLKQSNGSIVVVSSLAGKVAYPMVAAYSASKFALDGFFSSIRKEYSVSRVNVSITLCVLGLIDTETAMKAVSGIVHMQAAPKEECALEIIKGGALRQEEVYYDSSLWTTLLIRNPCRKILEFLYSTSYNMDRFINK

Consider `C[C@](O)(c1ccc(C(=O)N(C2CC2)C2CCN(CC3(C#N)CC3)CC2)cc1)C(F)(F)F`, for which the half-maximal inhibitory concentration (IC50) (usually the concentration at which inhibition is half-maximal) in [1] was above 10 µM. The remaining at 0.5 h in [2] is 28%; in [3], 86%. For the same molecule, in data set [4], the Activity worked out at 3%.

With `C[C@](O)(c1ccc(C(=O)N(C2CC2)[C@H]2CC[C@H](CC3(C(N)=O)CC3)CC2)cc1)C(F)(F)F`, the remaining at 1.5 h in [5] is 73%; in [6] it was above 90%. The same molecule displayed a 50% inhibitory concentration (IC50) in data set [1] of 8 µM. Besides, the remaining at 0.5 h in [2] and in data set [3] was above 90% each time. The unbound share (fraction unbound) (usually free concentration divided by total concentration) in data set [7] turned out to be 0.12; in [8] it was 0.048. The Activity in data set [4] is 6.5%.

Regarding `C[C@@](O)(c1ccc(C(=O)N(C2CC2)[C@H]2CC[C@@H](CCC(N)=O)CC2)cc1)C(F)(F)F`, the IC50 in data set [1] was above 10 µM. The remaining at 0.5 h was 72% in [2] and above 90% in data set [3]. Moreover, in data set [4], the Activity came to 100%.

In the case of `C[C@@](O)(c1ccc(C(=O)N(C2CC2)[C@H]2CC[C@@H](CC#N)CC2)cc1)C(F)(F)F`, the figures for the remaining at 0.5 h in [2] and in [3] were 5% and 70%, respectively. For the same molecule, the Activity in data set [4] is recorded as 74%.

As for `C[C@](O)(c1ccc(C(=O)N(C2CC2)[C@H]2CC[C@H](CC3(C#N)CC3)CC2)cc1)C(F)(F)F`, in [1], the midpoint of inhibition, the IC50, lay at 4 µM. Also, the remaining at 0.5 h in data set [2] and in data set [3] was above 90% in each case. In addition, the Activity in [4] is on record as 60%.

The molecule `C[C@](O)(c1ccc(C(=O)N(C2CC2)[C@H]2CC[C@H](c3cccnc3)CC2)cc1)C(F)(F)F` had an IC50 in [1] of 2.5 µM.

Turning to `C[C@](O)(c1ccc(C(=O)N(C2CC2)C2CCN(CC3(C(N)=O)CC3)CC2)cc1)C(F)(F)F`, the bioavailability (usually dose-corrected exposure relative to a reference, in per cent) in [9] was 69%. Besides, the remaining at 1.5 h in data set [5] is 69%; in data set [6] it was above 90%. Moreover, the 50% inhibitory concentration (IC50) in [1] is above 10 µM. Further, the results for the remaining at 0.5 h in [2] and in data set [3] were 86% and above 90%, respectively. In addition, the clearance (usually the rate of elimination divided by the concentration) in data set [10] is 14.8 mL/min/kg. In addition, the unbound share (fraction unbound) came to 0.48 in data set [7] and 0.2 in [8]. The Activity in data set [4] is reported as 4%.

Turning to `CC(C)(C[C@H]1CC[C@H](N(C(=O)c2ccc([C@](C)(O)C(F)(F)F)cc2)C2CC2)CC1)C(N)=O`, in [9], the bioavailability came out at 32%. Further, the remaining at 1.5 h is 10% in data set [5] and 84% in data set [6]. In [1], this molecule returned a 50% inhibitory concentration (IC50) above 10 µM. Also, the remaining at 0.5 h in [2] and in data set [3] was above 90% each time. For the same molecule, the Activity in data set [4] came to 4%. The clearance in [11] is 21.7 mL/min/kg.

For the molecule `C[C@@](O)(c1ccc(C(=O)N(C2CC2)[C@H]2CC[C@H](CC#N)CC2)cc1)C(F)(F)F`, the results for the remaining at 0.5 h in data set [2] and in [3] were 73% and above 90%, respectively. Also, in data set [4], the Activity stood at 75%.

With `C[C@@](O)(c1ccc(C(=O)N(C2CC2)[C@H]2CC[C@H](CCC(N)=O)CC2)cc1)C(F)(F)F`, the bioavailability in data set [9] came to 22%. The remaining at 1.5 h in data set [5] is below 5%; in data set [6], 32%. This molecule also gave a clearance in data set [12] of 50 mL/min/kg. The molecule also displayed a 50% inhibitory concentration (IC50) in data set [1] above 10 µM. For the same molecule, the remaining at 0.5 h in data set [2] and in data set [3] was above 90% in each case. Also, the Activity in [4] is 5%.

On to `CC(C)(C#N)C[C@H]1CC[C@H](N(C(=O)c2ccc([C@](C)(O)C(F)(F)F)cc2)C2CC2)CC1`, for which the results for the remaining at 0.5 h in data set [2] and in data set [3] were 77% and above 90%, respectively. In data set [4], the Activity stood at 60%.

For the molecule `C[C@](O)(c1ccc(C(=O)N(C2CCC(CC(N)=O)CC2)C2CC2)cc1)C(F)(F)F` (mixture of isomers), the Activity in data set [4] is 1%.

Consider `C[C@](O)(c1ccc(C(=O)N(C2CC2)[C@H]2CC[C@@H](CCC#N)CC2)cc1)C(F)(F)F`, for which the IC50 was 0.0028 µM in data set [13], 0.13 µM in data set [14], 0.01 µM in data set [15] and above 10 µM in data set [1]. The remaining at 0.5 h is below 5% in [2] and 64% in data set [3]. In addition, in data set [4], the Activity is reported as 56%.

In data set [1], `C[C@](O)(c1ccc(C(=O)N(C2CC2)[C@H]2CC[C@H](CCC#N)CC2)cc1)C(F)(F)F` showed a concentration for half-maximal inhibition (IC50) above 10 µM. In addition, in data set [3], the remaining at 0.5 h was above 90%. The Activity in data set [4] turned out to be 30%.
